From paper PMC8851455 (ACS Omega, 2022)
Read-outs that look alike come from different tables or passages of the source.

Assays:
S. typhimurium TA100 = assay: Ames test, strain TA100; type: cell-based, Salmonella typhimurium
S. typhimurium TA102 = conditions: TA102 +S9, 5 μg/plate
S. typhimurium TA98 = assay: Ames test, strain TA98; type: cell-based, Salmonella typhimurium
MCF-7 cells = assay: MCF-7 cell proliferation assay; type: cell-based, human; conditions: for EC50: Homo sapiens, MCF7
In short: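 MCF-7 cells exposed to test compound or E2 at six concentrations from 10–12 to 10–7 M in EA-free medium. Proliferation read as MTT product absorbance at 570 nm. Three independent trials, each in triplicate. % RME2 = 100 × (OD test − OD VC)/(max OD E2 − OD VC). EC50 from curve fitting. EEF = EC50 of E2/EC50 of sample. One-way ANOVA with Dunnett's test versus E2 at each concentration.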

chicken embryo = assay: Chicken embryonic assay; type: in vivo; conditions: egg injection, day 18
chicken fetal liver = assay: TBARs level; type: in vivo; conditions: lower dose (0.05 mM: 45–50 μg/kg)
[1] = higher dose (0.5 mM: 450–500 μg/kg; E2 0.1 mM: 91 μg/kg)
[2] = lower dose (0.05 mM: 45–50 μg/kg; E2 0.01 mM: 9.1 μg/kg)

Row | Compound | EC50 (MCF-7 cells) | malformation rate (chicken embryo; [1]) | number of dead chicken embryo (chicken embryo; [1]) | number of malformation chicken embryo (chicken embryo; [1]) | weights: embryo (chicken embryo; [1]) | weights: heart (chicken embryo; [1]) | weights: liver (chicken embryo; [1]) | malformation rate (chicken embryo; [2]) | mortality rate (chicken embryo; [2]) | number of dead chicken embryo (chicken embryo; [2]) | number of malformation chicken embryo (chicken embryo; [2]) | weights: embryo (chicken embryo; [2]) | weights: heart (chicken embryo; [2]) | weights: liver (chicken embryo; [2]) | other results
1 | Nc1ccc2cc3ccccc3cc2c1 [2-AA, reference compound] | – | – | – | – | – | – | – | – | – | – | – | – | – | – | number of revertants/plate (M ± SD), positive control (S. typhimurium TA100; TA100 +S9, 5 μg/plate, control set of luteolin and apigenin): 941 ± 56 ^e^** revertants/plate; number of revertants/plate (M ± SD), positive control (S. typhimurium TA100; TA100 +S9, 5 μg/plate, control set of quercetin and genistein): 845 ± 45 ^e^** revertants/plate; number of revertants/plate (M ± SD), positive control (S. typhimurium TA102; control set of luteolin and apigenin): 997 ± 35 ^e^** revertants/plate; number of revertants/plate (M ± SD), positive control (S. typhimurium TA102; control set of quercetin and genistein): 757 ± 35 ^e^** revertants/plate; number of revertants/plate (M ± SD), positive control (S. typhimurium TA98; TA98 +S9, 5 μg/plate, control set of luteolin and apigenin): 846 ± 47 ^e^** revertants/plate; number of revertants/plate (M ± SD), positive control (S. typhimurium TA98; TA98 +S9, 5 μg/plate, control set of quercetin and genistein): 806 ± 25 ^e^** revertants/plate
2 | O=[N+]([O-])c1ccc2c(c1)Cc1ccccc1-2 [2-NF, reference compound] | – | – | – | – | – | – | – | – | – | – | – | – | – | – | number of revertants/plate (M ± SD), positive control (S. typhimurium TA98; TA98 -S9, 1 μg/plate, control set of luteolin and apigenin): 723 ± 64 ^c^** revertants/plate; number of revertants/plate (M ± SD), positive control (S. typhimurium TA98; TA98 -S9, 1 μg/plate, control set of quercetin and genistein): 634 ± 16 ^c^** revertants/plate
3 | C[C@]12CC[C@@H]3c4ccc(O)cc4CC[C@H]3[C@@H]1CC[C@@H]2O [E2, 17β-estradiol, reference compound] | 0.01 nM | 0.0% | 6 | 0 | 22.89 ± 0.87 g | 0.18 ± 0.01 g | 0.47 ± 0.07 g | 0.0% | 31.8% | 7 | 0 | 20.24 ± 3.53 g | 0.18 ± 0.03 g | 0.54 ± 0.01 g | LSI (liver somatic index) (chicken embryo; [1]): 2.06 ± 0.38%; REEW (ratio of embryo to egg weight) (chicken embryo; [1]): 0.38 ± 0.021; mortality rate (chicken embryo; [1]): 33.3%; LSI (liver somatic index) (chicken embryo; [2]): 2.18 ± 0.01%; REEW (ratio of embryo to egg weight) (chicken embryo; [2]): 0.39 ± 0.001
4 | [N-]=[N+]=[N-].[Na+] [NaN3, reference compound] | – | – | – | – | – | – | – | – | – | – | – | – | – | – | number of revertants/plate (M ± SD), positive control (S. typhimurium TA100; TA100 -S9, 1 μg/plate, control set of luteolin and apigenin): 860 ± 52 ^d^** revertants/plate; number of revertants/plate (M ± SD), positive control (S. typhimurium TA100; TA100 -S9, 1 μg/plate, control set of quercetin and genistein): 743 ± 28 ^d^** revertants/plate
5 | O=c1cc(-c2ccc(O)c(O)c2)oc2cc(O)cc(O)c12 [luteolin] | 8.4 nM | 11.11% | 7 | 1 | 20.70 ± 0.00 g | 0.18 ± 0.05 g | 0.49 ± 0.05 g | 21.43% | 12.5% | 2 | 3 | 19.75 ± 0.75 g | 0.19 ± 0.05 g | 0.44 ± 0.05 g | EEF (estradiol equivalent factor) (MCF-7 cells; EC50 of E2 divided by that of the test compound): 0.0012; max % RME2 (MCF-7 cells; highest % RME2 (relative maximum % E2) in test range 10^–12–10^–7 M): 26%; TBARs value (chicken fetal liver): 142.56 nmol/g
